A selection: hits, their analogues and other compounds. The true share with any hit is near 2.2%.
Rin1-Abl PPI inh: blocks binding of human Rin1 to Abl; TR-FRET Rin1/Abl binding, biochemical; inhibition, % at 7.35 µM; 360,000 tested, 0.4% active; in the data active = inhibition above about 5%, passing the limit was not always enough
PAD4 FP inh: inhibitors of human PAD4; Q9UM07; recombinant PAD4, RCA probe fluorescence polarization; inhibition, % at 6.36 µM; 330,000 tested, 0.41% active;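 active = percent inhibition above a cutoff equal to the mean of all tested compounds plus 3 SD, cut at about 15% in these data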
GSTO1 counter: GSTO1 inhibition, counter-screen for RBBP9 inhibitors; P78417; recombinant GSTO1, activity-based probe fluorescence polarization; inhibition, % at 5.96 µM; 300,000 tested, 1.1% active; AID 1974;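 active = inhibition above the campaign mean inhibition plus 3 SD, cut at about 35% in these data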
Target sequence (P78417 whole entry, looked up): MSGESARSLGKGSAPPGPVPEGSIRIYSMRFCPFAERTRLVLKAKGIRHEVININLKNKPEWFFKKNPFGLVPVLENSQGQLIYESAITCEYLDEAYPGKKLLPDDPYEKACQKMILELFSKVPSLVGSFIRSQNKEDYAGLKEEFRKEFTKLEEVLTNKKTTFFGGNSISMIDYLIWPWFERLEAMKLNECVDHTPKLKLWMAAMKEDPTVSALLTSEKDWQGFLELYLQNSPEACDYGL
Apaf-1 inh: blocks human Apaf-1 apoptosome activity; inhibition, % at 20 µM; O14727; reconstituted apoptosome caspase-3 activity, DEVD-Rh110 fluorescence; 330,000 tested, 0.71% active; AID 489030; active = inhibition of at least 40% at 20 µM
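Material: reconstituted apoptosome with Apaf-1, cytochrome c, caspase-9, procaspase-3, dATP / Buffer or medium: pH 7.5 Hepes buffer with CHAPS, BSA, DTT / Also added: cytochrome c with DEVD-Rh110 / Schedule: compound with Apaf-1, dATP, procaspase-3 30 min, then 50 min reaction, room temperature / Technique: rhodamine 110 fluorescence at Ex 480/Em 540 nm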
UBC9 SUMO inh: SUMOylation inhibition; HTRF SUMOylation assay, SAE1/SAE2 + UBC9, in vitro; inhibition, % at 35 µM; 290,000 tested, 0.36% active; AID 2006; in the data active = inhibition above about 50%, passing the limit was not always enough; inconclusive = no clear call, values can overlap the other calls
Target sequence (P63279 whole entry, looked up): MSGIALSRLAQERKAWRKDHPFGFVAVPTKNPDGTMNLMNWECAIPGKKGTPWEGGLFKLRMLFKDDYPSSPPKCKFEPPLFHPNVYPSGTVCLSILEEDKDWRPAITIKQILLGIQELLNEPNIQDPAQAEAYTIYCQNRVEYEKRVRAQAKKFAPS
UBC13 inh: human UBC13 polyubiquitination inhibition; inhibition, % at 20 µM; UBC13 polyubiquitin chain formation, TR-FRET; P61088; AID 485273; 330,000 tested, 0.47% active; in the data active = inhibition above about 45%, passing the limit was not always enough; inconclusive = no clear call, values can overlap the other calls
Target sequence (P61088 whole entry, looked up): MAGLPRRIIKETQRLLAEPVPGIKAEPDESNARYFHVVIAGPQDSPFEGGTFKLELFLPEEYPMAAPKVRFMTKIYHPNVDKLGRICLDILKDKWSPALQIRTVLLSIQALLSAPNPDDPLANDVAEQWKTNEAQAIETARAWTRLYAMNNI
Casp3 UBC13 ctr: inhibits human caspase-3 in UBC13 counter-screen. shares compounds with UBC13 inh. Recombinant caspase-3, Caspase-Glo 3/7 luminescence, 60 min. inhibition, % at 20 µM. 1,400 tested, 4% active. AID 488856;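 active = mean inhibition across replicates above about 26%, limit read from the data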
UBC13 conf: human UBC13 polyubiquitin inhibition, confirmed; shares compounds with UBC13 inh; UBC13 polyubiquitination, TR-FRET, biochemical; inhibition, % at 10 µM; 1,400 tested, 68% active; AID 488859; in the data active = inhibition above about 45%; inconclusive = no clear call, values can overlap the other calls
Large screens that a line does not name were inactive (follow-up assays come after a bar, where shown).

COc1ccc(CCN(/C=C2\Sc3ccccc3C2=O)C(C)=O)cc1OC	UBC13 inh 52 | Casp3 UBC13 ctr inactive | UBC13 conf inactive
CCOc1ccc(NC(=O)CCCOc2cc(=O)n(C)c3ccccc23)cc1	UBC13 inh 73.8 | Casp3 UBC13 ctr inactive | UBC13 conf 76.1
CC(=O)c1ccc2noc(-c3ccccc3)c2c1	none
COC(=O)c1c(NC(=O)C(=O)N2CCCC2)sc2c1CC(C)(C)OC2	UBC13 inh 47.8 | Casp3 UBC13 ctr inactive | UBC13 conf 100.5
O=C(OCC(=O)N1CCOCC1)c1cc(=O)[nH]c2ccccc12	none (no result: GSTO1 counter, UBC9 SUMO inh)
O=C(CN1C(=O)NC2(CCOc3ccccc32)C1=O)Nc1cccc(Cl)c1 (configuration not stated)	none
COc1ccc(-c2cc3c(=O)n(CC(=O)NCCCN4CCC(Cc5ccccc5)CC4)ncn3n2)cc1	UBC13 inh 52.1 | Casp3 UBC13 ctr inactive | UBC13 conf 75.8
Cc1ccc(-c2noc(CCC(=O)NCC3CCN(Cc4cccc(C)c4)CC3)n2)cc1	UBC13 inh 55.6 | Casp3 UBC13 ctr inactive | UBC13 conf 70.1
NC(=O)c1sc2nc(-c3ccccc3)ccc2c1N	none
COc1cc(/C=N/NC(=O)CSCc2ccc([N+](=O)[O-])cc2)cc(OC)c1OC	UBC13 inh 86 | Casp3 UBC13 ctr inactive | UBC13 conf 103
O=C(CN(C(=O)c1csnn1)c1ccccc1F)NC1CCCCC1	none
COc1ccc2c(c1)cc(C(=O)N[C@@H](CCSC)C(=O)N1CCC(C(=O)O)CC1)n2C	none
Cc1ccc(S(=O)(=O)c2ncccc2[N+](=O)[O-])cc1	none
CC1(C)Cc2c(sc(NC(=O)C(=O)NCC3CCCO3)c2C(N)=O)CO1 (configuration not stated)	UBC13 inh 81.4 | Casp3 UBC13 ctr inactive | UBC13 conf 106.3
COc1ccc(-c2noc(CCC(=O)NCCCN3CCC(Cc4ccccc4)CC3)n2)cc1	UBC13 inh 89.6 | Casp3 UBC13 ctr inactive | UBC13 conf 106.3
COc1ccccc1NC(=O)c1cc(S(=O)(=O)N2CCC3(CC2)OCCO3)ccc1F	UBC13 inh 56 | Casp3 UBC13 ctr inactive | UBC13 conf inactive
CCCNC(=O)c1cc(C2CCCN(C(=O)c3ccc4ccccc4c3)C2)on1 (configuration not stated)	none (no result: PAD4 FP inh, GSTO1 counter, Apaf-1 inh, UBC9 SUMO inh, UBC13 inh)
CCCn1c(N)c(N(CCOC)C(=O)CSc2ccccc2)c(=O)[nH]c1=O	none (no result: GSTO1 counter, UBC9 SUMO inh)
COc1ccc(/C=C2/Sc3ccc(C(=O)NCCN4CCCCCC4)cc3NC2=O)cc1	Apaf-1 inh 49, UBC13 inh 67 | Casp3 UBC13 ctr inactive | UBC13 conf 86
CCCc1c(C(=O)N/N=C/c2ccc(OCc3ccc(F)cc3)cc2)nnn1-c1nonc1N	none (no result: PAD4 FP inh, GSTO1 counter, Apaf-1 inh, UBC9 SUMO inh, UBC13 inh)
CC(=O)c1ccc(N2Cc3ccccc3/C2=N\C(=O)Nc2ccccc2)cc1	none
NC1=NC[C@H](c2ccccc2)N1CCCCC1CCCCC1	UBC13 inh 79 | Casp3 UBC13 ctr inactive | UBC13 conf 72
C[C@@H]1O[C@@H](O[C@H]2[C@H](Oc3cc(O)c4c(c3)OC(c3ccc(O)cc3)CC4=O)O[C@H](CO)[C@@H](O)[C@@H]2O)[C@H](O)[C@H](O)[C@H]1O (some centres not stated)	UBC13 inh 97 (no result: UBC9 SUMO inh) | Casp3 UBC13 ctr inactive | UBC13 conf 100
CC1(C)Cc2c(sc(NC(=O)C(=O)N3CCCC3)c2C(N)=O)CO1	UBC13 inh 85.6 | Casp3 UBC13 ctr inactive | UBC13 conf 104.8
Cc1cc(C(=O)COC(=O)COc2ccc(C#N)cc2)c(C)n1C1CC1	none (no result: UBC9 SUMO inh)
N#C[C@H]1C(O)C(O)c2ccccc2N1C(=O)c1ccccc1 (some centres not stated)	UBC13 inh 58 (no result: UBC9 SUMO inh) | Casp3 UBC13 ctr inactive | UBC13 conf inactive
O=C(C[n+]1cccc(CNC(=O)c2ccc(OC(F)F)cc2)c1)Nc1ccc(SC(F)F)cc1	UBC13 inh 55 | Casp3 UBC13 ctr inactive | UBC13 conf 102
COc1cc(CNc2ncnc3c2ncn3[C@H]2CN(CCc3ccccc3)C[C@@H](CO)O2)cc(OC)c1OC	none (no result: PAD4 FP inh, GSTO1 counter, Apaf-1 inh, UBC9 SUMO inh, UBC13 inh)
Cc1cccc(NCC(=O)N/N=C\c2ccccn2)c1	none
CCOC(=O)c1nn(-c2ccc(OC)cc2)c(=O)c2c(N)scc12	none
C=CCn1c(=O)c(C(=O)Nc2ccc(C)cn2)c(O)c2ccccc21	UBC13 inh 55 | Casp3 UBC13 ctr inactive | UBC13 conf inactive
O=C(NCCCN1CCCC1)c1ccc2c(c1)N(Cc1ccccc1)CCS2	UBC13 inh 55 | Casp3 UBC13 ctr inactive | UBC13 conf 69
O=C1CC(c2ccccc2)(c2ccccc2)c2ccccc21	none (no result: PAD4 FP inh, GSTO1 counter, Apaf-1 inh, UBC9 SUMO inh, UBC13 inh)
O=C(Nc1cccnc1)c1cc(-c2cccc(Br)c2)nc2ccccc12	none
CCn1c(=O)cc(SCC(=O)NCCCN2CCN(c3ccccc3F)CC2)c2ccccc21	UBC13 inh 58.2 | Casp3 UBC13 ctr inactive | UBC13 conf inconclusive
NC(Cc1ccc(Cl)cc1)c1csc(NC(=O)Nc2ccccc2-c2ccccc2)n1 (configuration not stated)	none (no result: PAD4 FP inh, GSTO1 counter, Apaf-1 inh, UBC9 SUMO inh, UBC13 inh)
O=C(CCl)NC1(C(=O)O)CCCC1	none (no result: PAD4 FP inh, GSTO1 counter, Apaf-1 inh, UBC9 SUMO inh, UBC13 inh)
CCCn1c2ccccc2c2nc3ccccc3nc21	UBC13 inh 46.6 | Casp3 UBC13 ctr inactive | UBC13 conf inactive
CC(=O)NCCNC(=O)c1ccc(NC2=NC3CS(=O)(=O)CC3S2)cc1 (configuration not stated)	none
COc1ccc(OCC(=O)NNC(=S)NC(=O)C2CC2)cc1	UBC13 inh 79 (no result: PAD4 FP inh, GSTO1 counter) | Casp3 UBC13 ctr inactive | UBC13 conf 101
CCCC(=O)N(CCN1CCOCC1)c1nc2c(C)cccc2s1	UBC13 inh 68.6 | Casp3 UBC13 ctr inactive | UBC13 conf 73.1
Cn1c(=O)c2c(SCC(=O)N3CCN(c4ccccc4)CC3)nc(C3CC3)nc2n(C)c1=O	UBC13 inh 63.1 | Casp3 UBC13 ctr inactive | UBC13 conf inconclusive
C[C@@H]1CN([C@H](C)CO)C(=O)CCCn2nncc2CO[C@@H]1CN(C)S(=O)(=O)c1cccs1	none (no result: PAD4 FP inh, GSTO1 counter, Apaf-1 inh, UBC9 SUMO inh, UBC13 inh)
CCCN1CCN(CCCNC(=O)c2cc3c(s2)-c2ccccc2OC3)CC1	none
O=C(c1ccco1)N1CCN(CCCCN2C(=O)c3ccccc3C2=O)CC1	none
CCN(CC)CCCNC(=O)c1cc2c(=O)n(C)c3ccccc3c2n1C	none
COc1cc2c3c(c1)c(N=NC(N)=S)c(O)n3C(C)(C)C=C2C	UBC13 inh 80.3 | Casp3 UBC13 ctr inactive | UBC13 conf 84.1
COc1cccc(/C=N\NC(=O)c2sc(N)nc2C)c1OC	UBC13 inh 104.9 | Casp3 UBC13 ctr inactive | UBC13 conf 109.6
